Assay results from ChEMBL document CHEMBL1145212, “Fluorinated diaryl sulfides as serotonin transporter ligands: synthesis, structure-activity relationship study, and in vivo evaluation of fluorine-18-labeled compounds as PET imaging agents” (J Med Chem, 2005).

Tests used:
Conditions in all cases: tested as the 18F-labelled form
[1] = biological target: Sodium-dependent serotonin transporter (Rattus norvegicus) (UniProt P31652); experiment: Specific binding in rat hypothalamus at 10 min postinjection in vivo; format: functional, organism-based
Sodium-dependent serotonin transporter (Rattus norvegicus), sequence (P31652 whole entry): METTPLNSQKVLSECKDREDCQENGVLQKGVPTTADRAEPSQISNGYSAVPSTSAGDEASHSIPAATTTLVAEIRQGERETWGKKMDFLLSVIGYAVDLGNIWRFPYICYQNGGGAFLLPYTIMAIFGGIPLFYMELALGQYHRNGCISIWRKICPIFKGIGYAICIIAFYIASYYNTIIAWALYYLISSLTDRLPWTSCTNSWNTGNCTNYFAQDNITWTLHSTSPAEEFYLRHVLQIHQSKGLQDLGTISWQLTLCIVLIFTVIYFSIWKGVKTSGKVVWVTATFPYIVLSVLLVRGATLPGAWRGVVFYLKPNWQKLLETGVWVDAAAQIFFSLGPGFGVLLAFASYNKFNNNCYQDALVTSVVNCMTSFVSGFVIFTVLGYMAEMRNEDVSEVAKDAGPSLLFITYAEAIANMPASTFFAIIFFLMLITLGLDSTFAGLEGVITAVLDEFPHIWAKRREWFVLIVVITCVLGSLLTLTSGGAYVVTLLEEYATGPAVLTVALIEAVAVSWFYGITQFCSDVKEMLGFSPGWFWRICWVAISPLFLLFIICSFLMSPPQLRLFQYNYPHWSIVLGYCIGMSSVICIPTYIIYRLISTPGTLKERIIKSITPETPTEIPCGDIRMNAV
Summary of the method: (§1)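 Male Sprague-Dawley rats, n=3 per time point, received about 20 µCi of F-18 radioligand in saline iv by tail vein and were killed at 10–120 min. %ID/g was measured with decay and tail-residual correction. Hypothalamic specific binding = (%ID/g hypothalamus − %ID/g cerebellum)/%ID/g cerebellum; mean ± SD.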

[2] = biological target: Sodium-dependent serotonin transporter (Rattus norvegicus) (UniProt P31652); experiment: Specific binding in rat hypothalamus at 90 min postinjection in vivo; format: functional, organism-based; summary of the method: as §1
[3] = biological target: Sodium-dependent serotonin transporter (Rattus norvegicus) (UniProt P31652); experiment: Specific binding of [18F]AFA in rat hypothalamus after GBR-12935 treatment; n=3; format: functional, tissue-based
Summary of the method: (§2)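 Rats, three per group, were pretreated iv with blocker at 2 mg/kg in saline, or with saline as control, 10–15 min before tail-vein F-18 radioligand (about 20 µCi). Killed at 60 min and regional %ID/g determined. Specific binding = (region activity − cerebellum activity)/cerebellum activity; mean ± SD.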

[4] = biological target: Sodium-dependent serotonin transporter (Rattus norvegicus) (UniProt P31652); experiment: Specific binding of [18F]-AFA in rat striatum after nisoxetine treatment; n=3; format: functional, tissue-based; summary of the method: as §2
[5] = biological target: Sodium-dependent serotonin transporter (Rattus norvegicus) (UniProt P31652); experiment: Specific binding of [18F]AFA in rat striatum after GBR-12935 treatment; n=3; format: functional, tissue-based; summary of the method: as §2
Rattus norvegicus [6] = species: Rattus norvegicus; experiment: Regional uptake of [18F]-AFA in blood of rat pretreated with compound GBR-12935; n=3; format: functional, organism-based
Summary of the method: (§3)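 Male Sprague-Dawley rats, three per group, received blocker (2 mg/kg iv in saline) or saline only (controls) 10–15 min before about 20 µCi of tail-vein F-18 radioligand. Killed 60 min after tracer. Blood and brain regions weighed and gamma-counted. %ID/g was decay- and tail-corrected; mean ± SD.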

[7] = biological target: Sodium-dependent serotonin transporter (Rattus norvegicus) (UniProt P31652); experiment: Specific binding of [18F]AFA in rat hippocampus after citalopram treatment; n=3; format: functional, tissue-based; summary of the method: as §2
Rattus norvegicus [8] = species: Rattus norvegicus; experiment: Regional uptake of [18F]AFA in striatum of rat pretreated with compound citalopram; n=3; format: functional, organism-based; summary of the method: as §3
Rattus norvegicus [9] = species: Rattus norvegicus; experiment: Regional uptake of [18F]AFA in hypothalamus of rat pretreated with compound 7d; n=3; format: functional, organism-based
[10] = biological target: Sodium-dependent serotonin transporter (Rattus norvegicus) (UniProt P31652); experiment: Specific binding of [18F]AFA in rat frontal cortex after GBR-12935 treatment; n=3; format: functional, tissue-based; summary of the method: as §2
Rattus norvegicus [11] = species: Rattus norvegicus; experiment: Regional uptake of [18F]-AFM in thalamus of rat pretreated with compound 7d; n=3
Rattus norvegicus [12] = species: Rattus norvegicus; experiment: Regional uptake of [18F]AFA in frontal cortex of rat pretreated with compound nisoxetine; n=3; format: functional, organism-based; summary of the method: as §3
Rattus norvegicus [13] = species: Rattus norvegicus; experiment: Regional uptake of [18F]AFA in hippocampus of rat pretreated with compound citalopram; n=3; format: functional, organism-based; summary of the method: as §3
Rattus norvegicus [14] = species: Rattus norvegicus; experiment: Regional uptake of [18F]AFA in blood of rat pretreated with compound nisoxetine; n=3; format: functional, organism-based; summary of the method: as §3
Rattus norvegicus [15] = species: Rattus norvegicus; experiment: Regional uptake of [18F]AFA in striatum of rat pretreated with compound nisoxetine; n=3; format: functional, organism-based; summary of the method: as §3
[16] = biological target: Sodium-dependent serotonin transporter (Rattus norvegicus) (UniProt P31652); experiment: Specific binding of [18F]AFA in rat frontal cortex after citalopram treatment; n=3; format: functional, tissue-based; summary of the method: as §2
[17] = biological target: Sodium-dependent serotonin transporter (Rattus norvegicus) (UniProt P31652); experiment: Specific binding of [18F]AFA in rat hypothalamus after nisoxetine treatment; n=3; format: functional, tissue-based; summary of the method: as §2
[18] = biological target: Sodium-dependent serotonin transporter (Rattus norvegicus) (UniProt P31652); experiment: Specific binding of [18F]AFA in rat thalamus after citalopram treatment; n=3; format: functional, tissue-based; summary of the method: as §2
[19] = biological target: Sodium-dependent serotonin transporter (Rattus norvegicus) (UniProt P31652); experiment: Specific binding of [18F]AFA in rat thalamus after nisoxetine treatment; n=3; format: functional, tissue-based; summary of the method: as §2
[20] = biological target: Sodium-dependent serotonin transporter (Rattus norvegicus) (UniProt P31652); experiment: Specific binding in rat hypothalamus at 120 min postinjection in vivo; format: functional, organism-based; summary of the method: as §1
[21] = biological target: Sodium-dependent serotonin transporter (Rattus norvegicus) (UniProt P31652); experiment: Specific binding of [18F]AFA in rat frontal cortex after nisoxetine treatment; n=3; format: functional, tissue-based; summary of the method: as §2
Rattus norvegicus [22] = species: Rattus norvegicus; experiment: Regional uptake of [18F]AFA in cerebellum of rat pretreated with compound nisoxetine; n=3; format: functional, organism-based; summary of the method: as §3
Rattus norvegicus [23] = species: Rattus norvegicus; experiment: Regional uptake of [18F]AFA in thalamus of rat pretreated with compound nisoxetine; n=3; format: functional, organism-based; summary of the method: as §3
Rattus norvegicus [24] = species: Rattus norvegicus; experiment: Regional uptake of [18F]-AFA in blood of rat pretreated with compound citalopram; n=3; format: functional, organism-based; summary of the method: as §3

CN(C)Cc1ccccc1Sc1ccc(CF)cc1N
Specific binding [1]: 0.98 %ID/g
Specific binding (dimensionless ratio) [2]: 5.81
Specific binding [3]: 5.3 %ID/g
Specific binding [4]: 3.59 %ID/g
Specific binding [5]: 4.37 %ID/g
Uptake (Rattus norvegicus [6]): 0.11 %ID/g
Specific binding [7]: 0.67 %ID/g
Uptake (Rattus norvegicus [8]): 0.12 %ID/g
Uptake (Rattus norvegicus [9]): 0.17 %ID/g
Specific binding [10]: 3.83 %ID/g
Uptake (Rattus norvegicus [11]): 0.17 %ID/g
Uptake (Rattus norvegicus [12]): 0.72 %ID/g
Uptake (Rattus norvegicus [13]): 0.13 %ID/g
Uptake (Rattus norvegicus [14]): 0.11 %ID/g
Uptake (Rattus norvegicus [15]): 0.58 %ID/g
Specific binding [16]: 0.36 %ID/g
Specific binding [17]: 5.24 %ID/g
Specific binding [18]: 1.05 %ID/g
Specific binding [19]: 4.71 %ID/g
Specific binding (dimensionless ratio) [20]: 8.37
Specific binding [21]: 4.02 %ID/g
Uptake (Rattus norvegicus [22]): 0.13 %ID/g
Uptake (Rattus norvegicus [23]): 0.65 %ID/g
Uptake (Rattus norvegicus [24]): 0.12 %ID/g
